Laboratory results from ChEMBL document CHEMBL4350996, “C8-substituted pyrido[3,4-d]pyrimidin-4(3H)-ones: Studies towards the identification of potent, cell penetrant Jumonji C domain containing histone lysine demethylase 4 subfamily (KDM4) inhibitors, compound profiling in cell-based target engagement assays” (Eur J Med Chem, 2019).
Residue numbers refer to the chain shown, from its start. Active and inactive are the calls of the source. No cut-off for these calls is given here.

What was measured:
[1] = system: T1, Lysine-specific demethylase 4A (Homo sapiens), O75164 [H188A,E190A]; experiment: Inhibition of FLAG tagged full length catalytically inactive human KDM4A H188A/E190A mutant transfected in HeLa cells assessed as change in H3K9Me3 level measured after 24 hrs by cell analyser based immunofluorescence assay
T1 sequence (whole entry): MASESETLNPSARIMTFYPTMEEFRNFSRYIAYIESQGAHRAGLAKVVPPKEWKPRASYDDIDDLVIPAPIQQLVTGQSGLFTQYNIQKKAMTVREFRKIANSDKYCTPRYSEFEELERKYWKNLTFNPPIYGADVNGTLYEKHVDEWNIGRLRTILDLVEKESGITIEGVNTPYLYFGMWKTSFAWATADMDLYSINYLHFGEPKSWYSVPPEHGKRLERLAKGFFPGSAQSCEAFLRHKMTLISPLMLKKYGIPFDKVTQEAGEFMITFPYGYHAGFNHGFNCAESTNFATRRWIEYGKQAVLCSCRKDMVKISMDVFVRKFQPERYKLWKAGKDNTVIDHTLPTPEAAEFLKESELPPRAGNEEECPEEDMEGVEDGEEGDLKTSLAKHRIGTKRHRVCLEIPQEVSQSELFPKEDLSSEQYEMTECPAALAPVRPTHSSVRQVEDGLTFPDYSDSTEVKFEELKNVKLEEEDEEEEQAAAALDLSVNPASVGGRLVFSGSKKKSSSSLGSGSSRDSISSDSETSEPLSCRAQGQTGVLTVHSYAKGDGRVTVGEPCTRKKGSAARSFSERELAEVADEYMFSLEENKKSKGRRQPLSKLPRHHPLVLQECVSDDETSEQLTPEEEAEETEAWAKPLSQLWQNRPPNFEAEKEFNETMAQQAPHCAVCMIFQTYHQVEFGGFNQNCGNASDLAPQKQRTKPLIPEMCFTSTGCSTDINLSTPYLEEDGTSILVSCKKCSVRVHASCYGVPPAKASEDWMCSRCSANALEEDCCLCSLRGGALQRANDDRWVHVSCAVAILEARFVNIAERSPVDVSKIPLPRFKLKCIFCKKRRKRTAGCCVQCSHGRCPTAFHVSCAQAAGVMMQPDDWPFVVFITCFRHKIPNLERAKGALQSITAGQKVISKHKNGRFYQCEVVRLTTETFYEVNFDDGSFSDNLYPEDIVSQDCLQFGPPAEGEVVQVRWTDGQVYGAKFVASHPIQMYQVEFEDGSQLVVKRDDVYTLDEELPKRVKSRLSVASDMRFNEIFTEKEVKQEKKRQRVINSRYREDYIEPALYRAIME
Method in brief: (§1)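 HeLa cells grown in DMEM with 10% FBS, 37°C, 5% CO₂, seeded 6000 cells/well overnight. Compounds serially diluted 1:3 to 1:5 in medium with 20% FBS, DMSO held constant, then added for 24 h. Histone mark read by immunofluorescence imaging, 10 fields per well at 20X.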

[2] = Drug metabolism in human LNCAP cells assessed as metabolite formation at 10 uM measured upto 120 hrs by UPHLC analysis; assay type: ADME, cell-based
Method in brief: (§2)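 They were then given 10 μM compound or 0.1% DMSO vehicle. Media and trypsinised cell pellets were collected at 1, 6, 24, 48, 72 and 120 h, frozen at -80 °C, and analysed by UHPLC–Orbitrap MS using full MS/dd-MS² and full MS/AIF.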

[3] = system: Lysine-specific demethylase 5B (Homo sapiens), Q9UGL1 [H499A,E501A]; experiment: Inhibition of full length human catalytically inactive KDM5B H499A/E501A mutant transfected in HeLa cells assessed as change in H3K4Me3 level measured after 24 hrs by cell analyser based immunofluorescence assay; method in brief: as §1
Chain of Lysine-specific demethylase 5B (Homo sapiens), Q9UGL1 [H499A,E501A] (Q9UGL1 whole entry H499A/E501A): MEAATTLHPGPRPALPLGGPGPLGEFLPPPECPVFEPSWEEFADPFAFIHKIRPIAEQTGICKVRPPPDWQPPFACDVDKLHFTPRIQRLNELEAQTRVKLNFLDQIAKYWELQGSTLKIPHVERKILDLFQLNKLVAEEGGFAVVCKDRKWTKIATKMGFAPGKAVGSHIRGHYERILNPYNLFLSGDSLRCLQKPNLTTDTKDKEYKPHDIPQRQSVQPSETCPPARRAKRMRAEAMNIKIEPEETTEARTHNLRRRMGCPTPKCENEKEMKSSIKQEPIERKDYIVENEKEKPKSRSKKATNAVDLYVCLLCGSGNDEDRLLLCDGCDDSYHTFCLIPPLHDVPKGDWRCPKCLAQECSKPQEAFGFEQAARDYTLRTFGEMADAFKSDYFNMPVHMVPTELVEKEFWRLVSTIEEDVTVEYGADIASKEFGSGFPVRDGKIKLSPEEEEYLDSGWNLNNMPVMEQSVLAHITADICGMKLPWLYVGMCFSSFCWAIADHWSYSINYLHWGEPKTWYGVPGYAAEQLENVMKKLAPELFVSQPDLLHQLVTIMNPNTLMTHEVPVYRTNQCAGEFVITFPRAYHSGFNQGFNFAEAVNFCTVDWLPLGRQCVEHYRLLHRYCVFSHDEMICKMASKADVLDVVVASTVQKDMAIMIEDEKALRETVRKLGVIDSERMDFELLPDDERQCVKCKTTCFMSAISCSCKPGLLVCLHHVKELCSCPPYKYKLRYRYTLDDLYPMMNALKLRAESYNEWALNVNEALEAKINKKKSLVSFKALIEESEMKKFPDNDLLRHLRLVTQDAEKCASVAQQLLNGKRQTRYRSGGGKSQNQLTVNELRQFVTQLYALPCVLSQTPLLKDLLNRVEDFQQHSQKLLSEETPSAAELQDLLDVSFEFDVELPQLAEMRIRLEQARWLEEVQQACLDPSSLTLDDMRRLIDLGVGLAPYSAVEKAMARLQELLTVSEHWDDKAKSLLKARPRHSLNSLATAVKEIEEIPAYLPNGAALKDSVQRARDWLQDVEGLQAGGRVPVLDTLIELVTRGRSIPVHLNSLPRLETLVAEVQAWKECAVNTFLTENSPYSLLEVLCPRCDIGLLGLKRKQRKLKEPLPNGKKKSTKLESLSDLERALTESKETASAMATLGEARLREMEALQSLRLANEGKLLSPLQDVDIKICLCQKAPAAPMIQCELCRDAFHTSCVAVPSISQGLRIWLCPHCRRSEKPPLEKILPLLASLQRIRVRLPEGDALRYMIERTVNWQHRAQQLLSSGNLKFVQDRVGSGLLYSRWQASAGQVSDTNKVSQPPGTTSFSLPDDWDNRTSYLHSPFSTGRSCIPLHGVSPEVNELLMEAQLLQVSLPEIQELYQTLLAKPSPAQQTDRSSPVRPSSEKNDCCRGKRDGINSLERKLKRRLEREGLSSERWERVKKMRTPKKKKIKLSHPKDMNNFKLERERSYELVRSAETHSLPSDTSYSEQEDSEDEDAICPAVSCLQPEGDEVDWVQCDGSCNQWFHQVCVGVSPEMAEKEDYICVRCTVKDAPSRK

[4] = Drug uptake in human LNCAP cells at 10 uM measured upto 120 hrs by UPHLC analysis; assay type: ADME, cell-based; details: TDE = time-dependent effect; method in brief: as §2
[5] = target: T2, Lysine-specific demethylase 4A (Homo sapiens) (UniProt O75164); experiment: Inhibition of FLAG tagged full length wild type human KDM4A transfected in HeLa cells assessed as increase in H3K9Me3 level measured after 24 hrs by cell analyser based immunofluorescence assay
T2 sequence (whole entry): T1 sequence (whole entry) with A188H, A190E

[6] = target: Lysine-specific demethylase 5B (Homo sapiens) (UniProt Q9UGL1); experiment: Inhibition of full length human wild type KDM5B transfected in HeLa cells assessed as increase in H3K4Me3 level measured after 24 hrs by cell analyser based immunofluorescence assay
Chain of Lysine-specific demethylase 5B (Homo sapiens) (Q9UGL1 whole entry): as the sequence (Q9UGL1 whole entry H499A/E501A) above, with A499H, A501E counted along it

| inhibition [1] | Drug metabolism [2] | inhibition [3] | Drug uptake [4] | inhibition [5] | inhibition [6] | SMILES |
| --- | --- | --- | --- | --- | --- | --- |
| inactive | Metabolite_Notdetected | inactive | Tde | – | – | O=c1[nH]cnc2c(-n3cc(CCN4CCC5(CCc6ccccc65)CC4)cn3)nccc12 |
| inactive | Metabolite_Notdetected | inactive | Tde | inactive | inactive | O=c1[nH]cnc2c(-n3cc(CCN4CCC5(CCc6ccccc65)CC4)cn3)cccc12 |
